Assay results as given in ChEMBL document CHEMBL1806371, “Selenocyanates and diselenides: a new class of potent antileishmanial agents” (Eur J Med Chem, 2011).
Active and inactive are the calls of the source. The rule behind the calls is not given here.

How the values were obtained:
[1] = Human intestinal absorption in human; type: ADME, organism-based; conditions: read-out: HIA
Method in brief: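 Values are computed, not measured. Human intestinal absorption (%) and Caco-2 permeability (nm/s) were predicted in silico with the PreADMET program.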

[2] = Selectivity ratio, ratio of IC50 for human Jurkat cells to IC50 for Leishmania infantum MCAN/ES/89/IPZ229/1/89 amastigotes; type: ADME, cell-based; conditions: read-out: Ratio IC50
Method in brief: (§1)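 Selectivity index is IC50 against Jurkat or THP-1 cells divided by IC50 against L. infantum amastigotes. Host cells were treated in log phase at 4×10^5 cells/mL for 24 h at 37 °C, 5% CO2, at 0.08, 0.4, 2.0, 10.0 and 50.0 μM. Viability was measured by flow cytometry with propidium iodide exclusion.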

Leishmania infantum [3] = experiment: Antileishmanial activity against Leishmania infantum MCAN/ES/89/IPZ229/1/89 promastigotes assessed as growth inhibition at 12.5 uM after 24 hrs; type: functional
Method in brief: (§2)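 Log-phase L. infantum promastigotes (RPMI-1640, 10% FCS, 25 mM HEPES, pH 7.2, 26 °C) treated at 2×10^6 parasites/mL for 24 h. Screening used 25, 12.5 and 6.25 μM to give percent growth inhibition. Living cells measured by flow cytometry with propidium iodide exclusion. At least three independent experiments.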

Leishmania infantum [4] = experiment: Antileishmanial activity against Leishmania infantum MCAN/ES/89/IPZ229/1/89 promastigotes assessed as growth inhibition at 25 uM after 24 hrs; type: functional; method in brief: as §2
Leishmania infantum [5] = experiment: Antileishmanial activity against Leishmania infantum MCAN/ES/89/IPZ229/1/89 amastigotes expressing GFP infected in human THP1 cells assessed as parasite infected cells after 48 hrs by flow cytometry (reference value: 35%); type: functional, THP-1
[6] = Selectivity ratio, ratio of IC50 for human THP1 cells to IC50 for Leishmania infantum MCAN/ES/89/IPZ229/1/89 amastigotes; type: ADME, cell-based; conditions: THP-1 cells, read-out: Ratio IC50; method in brief: as §1
Jurkat = experiment: Cytotoxicity against human Jurkat cells assessed as live cells in neubauer chamber after 24 hrs by trypan blue assay; type: cell-based
Leishmania infantum [7] = experiment: Antileishmanial activity against Leishmania infantum MCAN/ES/89/IPZ229/1/89 promastigotes assessed as growth inhibition at 6.25 uM after 24 hrs; type: functional; method in brief: as §2
THP-1 = experiment: Cytotoxicity against human THP1 cells assessed as live cells in neubauer chamber after 24 hrs by trypan blue assay; type: cell-based; conditions: THP-1, 24 h
Leishmania infantum [8] = experiment: Ratio of edelfosine IC50 to compound IC50 for Leishmania infantum MCAN/ES/89/IPZ229/1/89 amastigotes; type: functional
[9] = Permeability across human Caco2 cells; type: ADME, cell-based; conditions: Caco-2, read-out: permeability
Leishmania infantum [10] = experiment: Antileishmanial activity against Leishmania infantum MCAN/ES/89/IPZ229/1/89 amastigotes after 24 hrs by microscopy; type: functional, organism-based; conditions: MCAN/ES/89/IPZ229/1/89, 24 h
Method in brief: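 Axenic L. infantum amastigotes (M199, 10% FCS, pH 5.4, 37 °C) treated in log phase at 1×10^6 parasites/mL for 24 h. Living cells counted by flow cytometry with propidium iodide exclusion, with microscopic observation by phase contrast or fluorescence. At least three independent experiments.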

Leishmania infantum [11] = experiment: Ratio of miltefosine IC50 to compound IC50 for Leishmania infantum MCAN/ES/89/IPZ229/1/89 amastigotes; type: functional
Leishmania infantum [12] = experiment: Antileishmanial activity against Leishmania infantum MCAN/ES/89/IPZ229/1/89 promastigotes after 24 hrs […]; type: functional, organism-based; conditions: MCAN/ES/89/IPZ229/1/89, 24 h; method in brief: as §2

SMILES	Fa [1]	selectivity ratio [2]	GI (Leishmania infantum [3])	GI (Leishmania infantum [4])	Activity (Leishmania infantum [5])	selectivity ratio [6]	IC50 (Jurkat)	GI (Leishmania infantum [7])	IC50 (THP-1)	Ratio IC50 (Leishmania infantum [8])	Papp [9]	IC50 (Leishmania infantum [10])	Ratio IC50 (Leishmania infantum [11])	growth inhibition (GI) (Leishmania infantum [4])	IC50 (Leishmania infantum [12])	growth inhibition (GI) (Leishmania infantum [3])	growth inhibition (GI) (Leishmania infantum [7])
O=[N+]([O-])c1ccc(C[Se][Se]Cc2ccc([N+](=O)[O-])cc2)cc1	98.3%	71	96.3%	98.7%	17%	77	26.8 µM	81.8%	18.8 µM	2.2	2.01 ×10⁻⁶ cm/s	0.38 µM	7.5	–	–	–	–
N#Cc1ccc(C[Se][Se]Cc2ccc(C#N)cc2)cc1	–	–	21.9%	32.8%	–	–	–	10.9%	–	–	–	–	–	–	–	–	–
N#C[Se]c1ccc(N)c(C(=O)O)c1	–	–	–	–	–	–	–	–	–	–	–	–	–	inactive	–	–	–
N#C[Se]Cc1ccc(Br)cc1	–	2	80.8%	97.1%	–	4	12.7 µM	49.2%	28.9 µM	–	–	7.95 µM	–	–	11.6 µM	–	–
CN(C)c1ccc([Se]C#N)cc1	–	10	86.7%	97.3%	–	16	29.3 µM	54.4%	44.7 µM	–	–	2.79 µM	–	–	9.24 µM	–	–
N#Cc1cccc(C[Se][Se]Cc2cccc(C#N)c2)c1	–	–	35.4%	44.3%	–	–	–	22.6%	–	–	–	–	–	–	–	–	–
Cc1ccc(C[Se][Se]Cc2ccc(C)cc2)cc1	–	–	–	2.5%	–	–	–	–	–	–	–	–	–	–	–	inactive	inactive
N#C[Se]c1ccc(N)cc1	–	5	38.2%	76.3%	–	> 5	43.8 µM	14.4%	> 50 µM	–	–	9.29 µM	–	–	11.2 µM	–	–
N#C[Se]Cc1ccc(C(F)(F)F)cc1	–	3	97.2%	98.8%	–	9	7.31 µM	79.4%	19.8 µM	–	–	2.14 µM	–	–	11.3 µM	–	–
N#C[Se]Cc1ccc2ccccc2c1	–	4	81.1%	91.5%	–	5	14 µM	37.1%	16.8 µM	–	–	3.72 µM	–	–	11.2 µM	–	–
CC(=O)Nc1ccc([Se]C#N)cc1C(=O)O	–	–	–	–	–	–	–	–	–	–	–	–	–	inactive	–	–	–
N#C[Se]Cc1ccccc1 [BENZYLSELENOCYANATE]	–	4	64.1%	99.4%	–	10	10.7 µM	46.5%	25 µM	–	–	2.58 µM	–	–	7.95 µM	–	–
N#C[Se]Cc1ccccc1C#N	–	5	62.4%	90.2%	–	5	17.1 µM	31.4%	17.1 µM	–	–	3.16 µM	–	–	7.75 µM	–	–
c1ccc2cc(C[Se][Se]Cc3ccc4ccccc4c3)ccc2c1	–	–	–	–	–	–	–	–	–	–	–	–	–	inactive	–	–	–
N#C[Se]Cc1ccc([N+](=O)[O-])cc1	–	10	95%	98%	–	25	6.86 µM	82.3%	16.8 µM	–	–	0.68 µM	–	–	4.3 µM	–	–
N#C[Se]Cc1cccc([N+](=O)[O-])c1	–	21	80.5%	97%	–	16	12.2 µM	47.2%	9.32 µM	–	–	0.57 µM	–	–	4.18 µM	–	–
CCCCCCCCCCCCCCCCOP(=O)([O-])OCC[N+](C)(C)C [MILTEFOSINE]	99%	17	–	–	–	7	33.4 µM	–	18.5 µM	–	2.17 ×10⁻⁶ cm/s	2.84 µM	–	–	15 µM	–	–
